Shown are actives, neighbours in structure and some others; about 3.3% of the full set was active somewhere.
SIAE primary: human SIAE inhibition, primary screen | inhibition, % at 9.66 µM | SIAE FP-Rh probe binding, fluorescence polarization | AID 1053197 | 370,000 tested, 0.69% active;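 active = inhibition above a cutoff: mean of compounds within the control limits plus 3 SD of those, cut at about 17% in these data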;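 note: 0% = plate median of compound wells and 100% = probe without SIAE protein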
Target sequence (Q9HAT2 whole entry, looked up): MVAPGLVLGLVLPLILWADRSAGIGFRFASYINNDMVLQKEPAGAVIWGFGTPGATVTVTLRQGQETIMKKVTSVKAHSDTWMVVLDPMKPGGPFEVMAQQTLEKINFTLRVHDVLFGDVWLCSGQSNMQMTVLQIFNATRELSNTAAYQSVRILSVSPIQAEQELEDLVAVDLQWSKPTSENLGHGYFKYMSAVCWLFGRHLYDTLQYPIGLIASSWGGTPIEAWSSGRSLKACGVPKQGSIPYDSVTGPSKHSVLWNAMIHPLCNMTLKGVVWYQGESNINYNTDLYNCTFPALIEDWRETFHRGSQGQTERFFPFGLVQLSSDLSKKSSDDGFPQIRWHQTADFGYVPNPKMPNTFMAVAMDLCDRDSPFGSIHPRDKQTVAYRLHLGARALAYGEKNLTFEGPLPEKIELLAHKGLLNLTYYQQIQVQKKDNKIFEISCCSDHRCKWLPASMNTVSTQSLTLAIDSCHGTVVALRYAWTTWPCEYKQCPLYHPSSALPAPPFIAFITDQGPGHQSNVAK
rCAG RNA binder: molecules binding r(CAG) RNA repeats. r(CAG) RNA repeat, TO-PRO-1 dye displacement fluorescence. inhibition, % at 3 µM. 370,000 tested, 1.3% active. AID 651821;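 active = inhibition above the plate cutoff, the mean of all test compounds on that plate plus 3 SD, cut at about 35% in these data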;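 note: 0% = DMSO alone and 100% = 100 µM mitoxantrone as full dye displacement; higher means more dye released from RNA so lower well fluorescence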
PRMT1 FP inh: blocks human protein arginine methyltransferase 1. Q99873. recombinant PRMT1, activity-based probe fluorescence polarization. 370,000 tested, 1.3% active. inhibition, % at 2.79 µM. AID 652257;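 active = inhibition above about 21% made by adding two undisclosed values, limit read from the data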
TCR-CD3 inh: blocks the human TCR-CD3 interaction | TAMRA-labeled TCR probe fluorescence, biochemical | inhibition, % at 9.4 µM | 360,000 tested, 0.37% active | AID 651800; in the data active = inhibition above about 19%;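 note: recombinant mutant TCR 2C K166C tagged with TAMRA read by polarization; 0% = receptor in buffer alone and 100% = receptor with positive control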
ABHD4 inh: inhibits mouse alpha/beta hydrolase domain 4 | Q8VD66 | purified mABHD4, FP-Rh probe fluorescence polarization | inhibition, % at 8.92 µM | 370,000 tested, 0.54% active;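 active = inhibition exceeding the mean over every tested compound plus 3 SD, cut at about 30% in these data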;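 note: 0% = plate median of compound wells and 100% = S159A mutant with DMSO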
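Assay system: mouse ABHD4 enzyme, wild type / Also added: fluorescent activity-based probe FP-Rh / Doses: single nominal dose of 8.92 µM, 0.89% DMSO final / Timing: 45 min compound pre-incubation plus 60 min probe step, 25 °C / Signal: FP readout, ex 525 nm / em 598 nm / Control set: S159A mutant/DMSO as 100%, compound-well median as 0%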
rCAG bind conf: r(CAG) RNA repeat binding, confirmation; shares compounds with rCAG RNA binder; TO-PRO-1 dye displacement fluorescence; inhibition, % at 3 µM; 4,300 tested, 70% active;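 active = inhibition above a per-plate cutoff, the mean inhibition of sample wells plus 3 SD, cut at about 35% in these data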;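 note: loss of TO-PRO-1 fluorescence as compound displaces dye from 1x1 AA loop RNA; 0% = DMSO only wells and 100% = 100 µM mitoxantrone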
dCAG dye counter: disrupts DNA CAG TO-PRO-1 complex, flagging rCAG hits | shares compounds with rCAG RNA binder | d(CAG) DNA oligo TO-PRO-1 dye displacement, fluorescence | inhibition, % at 3 µM | 4,300 tested, 94% active;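 active = inhibition above its plate's cutoff, the mean test-well inhibition plus 3 SD, cut at about 4.8% in these data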;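 note: 0% = DNA dye mix with DMSO and 100% = 100 µM mitoxantrone; hits displace the dye from DNA and so lower well fluorescence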
DNA CAG DR: DNA CAG dye complex inhibition, dose response counter-screen. DNA CAG/GTC duplex TO-PRO-1 dye displacement fluorescence. IC50, µM. shares compounds with rCAG RNA binder. 250 tested, 20% active; in the data active = IC50 below about 10 µM
* hit, by the source's call; x = no result shown.

SMILES | SIAE primary | rCAG RNA binder | PRMT1 FP inh | TCR-CD3 inh | ABHD4 inh | rCAG bind conf | dCAG dye counter | others
Clc1ccc([C@H]2OC[C@@]3(CNCc4ccccc4)CS[C@H](c4ccc(Cl)cc4)N23)cc1 | 2.2 | x | 0.8 | x | -15.8 | x | x
C[C@H]1CCCC(=O)N[C@@H](c2ccccc2)[C@@H](C)CCCC(=O)N[C@H]1c1ccccc1 | 2.4 | 3.5 | 2.2 | x | 5.1 | x | x
O=C(O)c1cc(N/N=C/C(Cl)=C/c2ccccc2)ccc1Cl | 2.0 | 57.5* | 3.1 | 9.4 | 7.8 | 45.2* | 17.5*
O=C(O)C1CC=CCC1C(=O)Nc1ccc(S(=O)(=O)N2CCCc3ccccc32)cc1 (stereo unspecified) | -4.5 | 36.2* | -0.9 | -12.1 | -12.8 | 36.8* | 9.1*
Cc1cc(C)cc(Nc2nc3c([nH]2)c(=O)n(C)c(=O)n3C)c1 | 4.2 | 58.3* | -1.6 | 5.4 | 4.2 | 18.1 | 12.5*
NS(=O)(=O)c1cccc(Nc2nc3ccccc3nc2NS(=O)(=O)c2ccc(Cl)cc2)c1 | 0.2 | 89.7* | -1.0 | 6.6 | 12.4 | 88.6* | 67.6*
CCN(c1ccccc1)S(=O)(=O)c1ccc(C(=O)Nc2nnc(-c3ccco3)o2)cc1 | -4.9 | 57.2* | -3.9 | -0.3 | -17.0 | 45.4* | 15.3*
CC(C)c1cc(C(=O)NNC(=S)NCc2ccco2)c(O)c(C(C)C)c1 | 7.3 | 64.7* | -2.5 | 14.9 | -2.6 | 57.7* | 24.5*
Cn1c(=O)c2[nH]c(NN=Cc3ccc(F)cc3)nc2n(C)c1=O | 1.5 | 3.4 | -0.6 | 5.2 | 0.0 | x | x
C[C@H]1CN([C@@H](C)CO)C(=O)CCCn2cc(nn2)CO[C@@H]1CN(C)S(=O)(=O)c1ccc(Oc2ccccc2)nc1 | -1.5 | 3.4 | -2.5 | -9.7 | 2.1 | x | x
Cc1cc(/C=N/NC(N)=S)c(C)n1-c1ccc(Br)cc1 | 8.9 | 2.0 | 2.6 | 1.6 | 0.1 | x | x
CCOc1ccc(-c2ccc(NS(=O)(=O)c3cc([N+](=O)[O-])c(C)c([N+](=O)[O-])c3)cc2)nn1 | 2.0 | 67.7* | -3.3 | 0.3 | 2.7 | 44.1* | 13.7*
Cc1ccc(-c2csc(NC(=O)C3CC=CCC3C(=O)O)c2C(=O)OC(C)C)cc1 (stereo unspecified) | 3.2 | 50.6* | 3.7 | 3.6 | -3.2 | 58.0* | 19.0*
Cc1ccc(C(=O)N(NC2=NS(=O)(=O)c3ccccc32)S(=O)(=O)c2ccc(C)cc2)cc1 | -4.5 | 63.9* | 2.8 | -8.9 | 5.0 | 43.7* | 12.7*
COc1ccc([C@H]2CC(=O)C[C@@H](CCn3cc(-c4ccccc4)nn3)O2)cc1 | 0.2 | 3.2 | 0.8 | 6.5 | 4.4 | x | x
Cc1nc2c(C(=O)NCc3ccccc3Cl)c[nH]n2c(=O)c1Cl | 2.7 | 80.6* | -0.6 | -12.7 | -43.1 | 58.0* | 20.8*
Cc1ccc(C2=NOC(=O)/C2=C\c2ccc(C)o2)cc1 | 8.1 | 37.2* | 20.3 | -9.0 | 12.2 | 14.9 | 6.8*
CC(COc1ccc(C#N)c(F)c1)CN1CCC(C(O)(c2ccccc2)c2ccccc2)CC1 (stereo unspecified) | 0.9 | 3.6 | -1.9 | x | 8.0 | x | x
O=[N+]([O-])c1ccccc1S(=O)(=O)Nc1ccc(-c2ccc(N3CCCC3)nn2)cc1 | 8.0 | 37.0* | 0.3 | -1.7 | 4.7 | 38.3* | 15.9*
COc1ccc(OC)c(/C=C2\SC(=S)N(NS(=O)(=O)c3ccc(C)cc3)C2=O)c1 | -5.9 | 84.4* | 3.0 | 1.9 | -4.7 | 87.4* | 51.8*
CN(C)S(=O)(=O)c1cccc(-c2nn(-c3ccccc3)cc2/C=C2\SC(=S)NC2=O)c1 | -70.2 | 69.0* | 2.5 | 1.7 | -74.9 | 88.6* | 66.0*
CCc1ccc(-n2cccc2/C=C2/C(=N)N3C(=NC2=O)SN=C3S(C)(=O)=O)cc1 | -57.5 | 93.6* | 2.3 | 5.7 | -135.6 | 90.7* | 72.4*
COc1cc(/C=N/N=C2/NC(=O)C(CC(=O)O)S2)ccc1OCc1ccc(Cl)cc1 (stereo unspecified) | 5.4 | 54.4* | -0.7 | 18.3 | -6.1 | 37.8* | 10.2*
COc1ccc2c(c1)NC(=O)[C@@]2(CCN1C(=O)c2ccccc2C1=O)c1[nH]c2ccccc2c1CCN1C(=O)c2ccccc2C1=O | -15.7 | x | 4.7 | x | -21.3 | x | x
CCc1ccc(C(=O)C(C)OC(=O)c2cccc(S(=O)(=O)N3CCOCC3)c2)cc1 (stereo unspecified) | -1.6 | -1.2 | -2.7 | 6.9 | -1.9 | x | x
SMILES | SIAE primary | rCAG RNA binder | PRMT1 FP inh | TCR-CD3 inh | ABHD4 inh | rCAG bind conf | dCAG dye counter | others
Fc1ccccc1-c1n[nH]c(=S)n1N=Cc1ccc(OCc2ccccc2)cc1 | 3.5 | 70.3* | 18.6 | x | -27.1 | 58.0* | 19.5*
COc1ccc2c(c1)CN1CN(Cc3ccccc3)S(=O)(=O)CC21 (stereo unspecified) | -0.1 | 7.1 | 2.4 | x | -3.2 | x | x
COc1ccc(/C=C2\SC(=S)N(NS(=O)(=O)c3ccc(C)cc3)C2=O)c(OC)c1 | -15.3 | 86.6* | 0.8 | 8.6 | -3.9 | 85.3* | 57.5*
CCn1c2ccccc2c2cc(/C=N/NC(=O)c3cc(O)cc(O)c3)ccc21 | -73.8 | 37.5* | 2.4 | -2.7 | -61.6 | 37.0* | 21.3*
CC(C)C[C@@H]1COc2cc(Br)ccc2S(=O)(=O)N1Cc1cn(CCC2OCCO2)nn1 | -1.8 | -2.6 | -1.0 | x | 5.8 | x | x
CC(=O)c1c(N2CCCC2)nc(=S)n(-c2ccccc2)c1C | -5.5 | 1.8 | 14.2 | 3.4 | 8.4 | x | x
COc1ccc(NC(=S)N(Cc2ccc(Cl)cc2)Cc2ccc(C(=O)O)cc2)cc1Cl | 5.8 | 59.5* | -1.9 | 3.9 | -5.8 | 60.4* | 21.4*
COC(=O)C1CN(Cc2ccc(OC)cc2)CCS(=O)(=O)N1Cc1cn(Cc2ccccc2)nn1 (stereo unspecified) | 1.9 | -0.1 | 1.6 | x | 3.2 | x | x
N#C/C(=C(/O)CN1CCOCC1)c1nc(-c2ccccc2)cs1 | 2.4 | 23.5 | -2.0 | 5.7 | -5.0 | x | x
Cc1nc2c(C(=O)NCCc3ccccc3Cl)c[nH]n2c(=O)c1Cl | 7.8 | 70.7* | -1.2 | 3.3 | -35.1 | 74.3* | 33.4* | DNA CAG DR=4.48*
COc1ccc(-c2ncn(CCc3ccccc3OC)c2C(C)C)cc1 | 0.7 | -2.2 | 7.0 | -4.4 | 10.6 | x | x
O=C(O)Cn1c(=O)c2c3c(sc2n(Cc2ccc(Cl)cc2Cl)c1=O)CCCC3 | 5.2 | 43.5* | 2.4 | -0.1 | -11.9 | 57.7* | 18.6*
COc1ccc(CCN2CCC(Nc3nc4ccccc4n3Cc3ccc(F)cc3)CC2)cc1 | 1.1 | 2.2 | -4.1 | 5.5 | 8.3 | x | x
CC(C)(N[C@@H](Cc1ccccc1)C(=O)NCCc1c[nH]c2ccccc12)C(=O)NC1CCCCC1 | 3.2 | x | -1.9 | x | 1.0 | x | x
CCC[C@@H](/C=C/C(=O)OC(C)(C)C)Sc1ccccc1OC | -4.3 | 1.9 | 1.9 | x | 2.8 | x | x

High-throughput results from PubChem.
